Results reported in ChEMBL document CHEMBL1122847, “Antitrichomonal activity of mesoionic thiazolo[3,2-a]pyridines” (1985).
In brackets after ≈: the same amount, converted by molar mass.

Tests used:
Tritrichomonas suis [1] = assay: The minimum lethal concentration (MLC) against Trichomonas foetus; assay type: functional
Procedure, shortened: (§1)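 Broth microdilution in Kupferberg's medium (pH 7.2); compounds serially diluted 200–0.2 µg/mL in duplicate; each well inoculated with T. foetus at 15 parasites/mm3 in broth, overlaid with sterile mineral oil; 30 °C for 48 h; wells examined microscopically for viable parasites; MLC = lowest concentration without viable parasites; single values reflect consistent duplicate end points.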

Mesocricetus auratus [2] = species on record: Mesocricetus auratus; assay: Value is expressed as the ratio of (Tritrichomonas foetus) animals cured / total number(5) infected at day 4 post treatment after 4 days of treatment
Cricetinae gen. sp. [3] = assay: Value is expressed as the ratio of (Tritrichomonas foetus) animals cured / total number(5) infected at day 1 post treatment after 4 days of treatment; assay type: functional, Cricetulus griseus
Procedure, shortened: (§2)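 From day 3 postinfection, animals got one daily intravaginal 2% (w/w) propylene glycol cream dose plus two daily sc suspension doses (100 mg/kg) for 4 days. Vaginal washings (Kupferberg's medium) were taken days 1 and 4 posttreatment and checked microscopically for viable parasites.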

Cricetinae gen. sp. [4] = assay: Value is expressed as the ratio of (Tritrichomonas foetus infected) animals cured / total number(5) infected at day 4 post treatment after 4 days of treatment; assay type: functional, Cricetulus griseus; procedure, shortened: as §2
Cricetinae gen. sp. [5] = assay: Value is expressed as the ratio of (Tritrichomonas foetus infected) animals cured / total number(5) infected at day 1 post treatment after 4 days of treatment; assay type: functional, Cricetulus griseus; procedure, shortened: as §2
Tritrichomonas suis [6] = assay: The minimum lethal concentration (MLC) is determined in Trichomonas foetus; assay type: functional; procedure, shortened: as §1
Mesocricetus auratus [7] = species on record: Mesocricetus auratus; assay: Value is expressed as the ratio of (Tritrichomonas foetus infected) animals cured / total number(15) infected at day 4 post treatment after 4 days of treatment
Mesocricetus auratus [8] = species on record: Mesocricetus auratus; assay: Value is expressed as the ratio of (Tritrichomonas foetus infected) animals cured / total number(15) infected at day 1 post treatment after 4 days of treatment

[O-]c1c(-c2cccnc2)sc2cccc[n+]12
MLC (Tritrichomonas suis [1]): 12.5 µg/mL (≈ 54.8 µM) | Activity (Mesocricetus auratus [2]): 0 | Activity (Cricetinae gen. sp. [3]): 0

[O-]c1c(-c2ccc(Cl)cc2)sc2cccc[n+]12
MLC (Tritrichomonas suis [1]): 25 µg/mL (≈ 95.5 µM) | Activity (Mesocricetus auratus [2]): 0 | Activity (Cricetinae gen. sp. [3]): 0

Nc1ccccc1-c1sc2cccc[n+]2c1[O-]
MLC (Tritrichomonas suis [1]): 3.12 µg/mL (≈ 12.9 µM)

CC(C)(C)c1ccc(-c2sc3cccc[n+]3c2[O-])cc1
MLC (Tritrichomonas suis [1]): 25 µg/mL (≈ 88.2 µM)

[O-]c1c(-c2ccccc2)sc2c(O)ccc[n+]12
MLC (Tritrichomonas suis [1]): >200 µg/mL

COc1ccc(-c2sc3cccc[n+]3c2[O-])cc1
MLC (Tritrichomonas suis [1]): 6.25 µg/mL (≈ 24.3 µM) | Activity (Mesocricetus auratus [2]): 0 | Activity (Cricetinae gen. sp. [3]): 0

Cc1ccc(-c2sc3cccc[n+]3c2[O-])cc1
MLC (Tritrichomonas suis [1]): 12.5 µg/mL (≈ 51.8 µM) | Activity (Mesocricetus auratus [2]): 0 | Activity (Cricetinae gen. sp. [3]): 0

O=[N+]([O-])c1ccc2sc(-c3ccccc3)c([O-])[n+]2c1
MLC (Tritrichomonas suis [1]): 200 µg/mL (≈ 735 µM)

O=[N+]([O-])c1ccc(-c2sc3cccc[n+]3c2[O-])cc1
MLC (Tritrichomonas suis [1]): >200 µg/mL

Cc1cccc2sc(-c3ccccc3)c([O-])[n+]12
MLC (Tritrichomonas suis [1]): >200 µg/mL

[O-]c1c(-c2ccccc2)sc2nccc[n+]12
MLC (Tritrichomonas suis [1]): >200 µg/mL

O=[N+]([O-])c1ccc[n+]2c([O-])c(-c3ccccc3)sc12
MLC (Tritrichomonas suis [1]): 0.8 µg/mL (≈ 2.94 µM) | Activity (Mesocricetus auratus [2]): 0 | Activity (Cricetinae gen. sp. [3]): 0

[O-]c1c(-c2ccccc2)sc2sc3ccccc3[n+]12
MLC (Tritrichomonas suis [1]): >200 µg/mL

O=[N+]([O-])c1cccc(-c2sc3cccc[n+]3c2[O-])c1
MLC (Tritrichomonas suis [1]): >200 µg/mL

[S-]c1c(-c2ccc(Cl)cc2)sc2cccc[n+]12
MLC (Tritrichomonas suis [1]): >200 µg/mL

[O-]c1c(-c2ccccn2)sc2cccc[n+]12
MLC (Tritrichomonas suis [1]): 25 µg/mL (≈ 110 µM) | Activity (Mesocricetus auratus [2]): 0 | Activity (Cricetinae gen. sp. [3]): 1

CCOC(=O)C(Sc1ccccn1)c1ccccc1 (stereo unspecified)
Activity (Cricetinae gen. sp. [4]): 0 | Activity (Cricetinae gen. sp. [5]): 0 | MLC (Tritrichomonas suis [1]): >200 µg/mL

[O-]c1c(-c2ccccc2Cl)sc2cccc[n+]12
MLC (Tritrichomonas suis [1]): 100 µg/mL (≈ 382 µM) | Activity (Mesocricetus auratus [2]): 0 | Activity (Cricetinae gen. sp. [3]): 0

[S-]c1c(-c2ccccc2)sc2cccc[n+]12
MLC (Tritrichomonas suis [1]): >200 µg/mL

Nc1ccc(-c2sc3cccc[n+]3c2[O-])cc1
MLC (Tritrichomonas suis [1]): 1.6 µg/mL (≈ 6.6 µM) | Activity (Mesocricetus auratus [2]): 0 | Activity (Cricetinae gen. sp. [3]): 0

Nc1ccc[n+]2c([O-])c(-c3ccccc3)sc12
MLC (Tritrichomonas suis [1]): 200 µg/mL (≈ 825 µM)

[O-]c1c(-c2ccccc2)sc2ccc3ccccc3[n+]12
MLC (Tritrichomonas suis [1]): >200 µg/mL

O=[N+]([O-])c1ccccc1-c1sc2cccc[n+]2c1[O-]
MLC (Tritrichomonas suis [1]): 25 µg/mL (≈ 91.8 µM)

CN(C)c1ccc(-c2sc3cccc[n+]3c2[O-])cc1
MLC (Tritrichomonas suis [1]): 0.8 µg/mL (≈ 2.96 µM) | Activity (Mesocricetus auratus [2]): 0 | Activity (Cricetinae gen. sp. [3]): 0

O=C([N-]c1c(-c2ccccc2)sc2cccc[n+]12)c1ccccc1
MLC (Tritrichomonas suis [1]): >200 µg/mL

[O-]c1c(Sc2ccc(Cl)cc2)sc2cccc[n+]12
MLC (Tritrichomonas suis [1]): >200 µg/mL

[O-]c1c(/C=C/c2ccccc2)sc2cccc[n+]12
MLC (Tritrichomonas suis [1]): 200 µg/mL (≈ 789 µM)

[O-]c1c(-c2ccncc2)sc2cccc[n+]12
MLC (Tritrichomonas suis [1]): 50 µg/mL (≈ 219 µM) | Activity (Mesocricetus auratus [2]): 0 | Activity (Cricetinae gen. sp. [3]): 4

COc1ccc(-c2sc3cccc[n+]3c2[S-])cc1
MLC (Tritrichomonas suis [1]): >200 µg/mL

O=C([O-])C(Sc1ccccn1)c1ccccc1.[Na+] (stereo unspecified)
Activity (Cricetinae gen. sp. [4]): 0 | Activity (Cricetinae gen. sp. [5]): 0 | MLC (Tritrichomonas suis [1]): >200 µg/mL

[O-]c1c(-c2ccccc2)sc2cccc[n+]12
MLC (Tritrichomonas suis [1]): 12.5 µg/mL (≈ 55 µM) | Activity (Mesocricetus auratus [2]): 0 | Activity (Cricetinae gen. sp. [3]): 0

[O-]c1c(-c2ccccc2)oc2cccc[n+]12
MLC (Tritrichomonas suis [1]): >200 µg/mL | Activity (Mesocricetus auratus [2]): 0 | Activity (Cricetinae gen. sp. [3]): 0

OC1=C(c2ccccc2)SC(c2ccccc2)N1c1ccccc1 (stereo unspecified)
MLC (Tritrichomonas suis [6]): >200 µg/mL

Nc1cccc(-c2sc3cccc[n+]3c2[O-])c1
MLC (Tritrichomonas suis [1]): 12.5 µg/mL (≈ 51.6 µM)

Nc1ccc2sc(-c3ccccc3)c([O-])[n+]2c1
MLC (Tritrichomonas suis [1]): 100 µg/mL (≈ 413 µM)

CC(=O)Nc1ccc(-c2sc3cccc[n+]3c2[O-])cc1
MLC (Tritrichomonas suis [1]): >200 µg/mL

CC(=O)Nc1cccc(-c2sc3cccc[n+]3c2[O-])c1
MLC (Tritrichomonas suis [1]): 200 µg/mL (≈ 703 µM)

CC(=O)[N-]c1c(-c2ccccc2)sc2cccc[n+]12
MLC (Tritrichomonas suis [1]): >200 µg/mL

Cc1cc[n+]2c([O-])c(-c3ccccc3)sc2c1
MLC (Tritrichomonas suis [1]): 200 µg/mL (≈ 829 µM)

[O-]c1c(-c2ccccc2)sc2cncc[n+]12
MLC (Tritrichomonas suis [1]): >200 µg/mL

Br.[NH-]c1c(-c2ccccc2)sc2cccc[n+]12
MLC (Tritrichomonas suis [1]): >200 µg/mL

Cc1ncc([N+](=O)[O-])n1CCO [METRONIDAZOLE]
Activity (Mesocricetus auratus [7]): 15 | Activity (Mesocricetus auratus [8]): 15
